Source: ChEMBL document CHEMBL1126276, “Synthesis and antimalarial properties of 1-imino derivatives of 7-chloro-3-substituted-3,4-dihydro-1,9(2H,10H)-acridinediones and related structures” (J Med Chem, 1992)
Values joined by “and” are separate entries in the source; they are usually repeats but may differ in a detail not shown here. Equal values may be shown once.

Legend:
Plasmodium berghei [1] = test: Antimalarial activity in Plasmodium berghei infected mice (Mus musculus) after subcutaneous 160 mg/kg dose; assay type: functional
In short: (§1)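 Normal drug-sensitive P. berghei strain in mice. Compound dissolved or suspended in sesame or peanut oil, given parenterally as a single subcutaneous dose 72 h postinfection.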

Plasmodium berghei [2] = test: Antimalarial activity in Plasmodium berghei infected mice (Mus musculus) after subcutaneous 320 mg/kg dose; assay type: functional; in short: as §1
Plasmodium berghei [3] = test: Antimalarial activity in Plasmodium berghei infected mice (Mus musculus) after subcutaneous 640 mg/kg dose; assay type: functional; in short: as §1
Plasmodium berghei [4] = test: (§2) Antimalarial activity in Plasmodium berghei infected mice (Mus musculus) after 80 mg/kg subcutaneous dose; assay type: functional; in short: as §1
Plasmodium berghei [5] = test: Antimalarial activity in Plasmodium berghei infected mice (Mus musculus) after 160 mg/kg subcutaneous dose; assay type: functional
In short: (§3)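 […] in mice infected with a normal drug-sensitive P. berghei strain. Compound dissolved or suspended in sesame or peanut oil, given as a single subcutaneous dose 72 h postinfection.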

Plasmodium berghei [6] = test: Antimalarial activity in Plasmodium berghei infected mice (Mus musculus) after 320 mg/kg subcutaneous dose; assay type: functional; in short: as §3
Plasmodium berghei [7] = test: Antimalarial activity in Plasmodium berghei infected mice (Mus musculus) after 20 mg/kg subcutaneous dose; assay type: functional; in short: as §3
Plasmodium berghei [8] = test: as §2; assay type: functional; in short: as §3; remark: listed apart in the source
Plasmodium berghei [9] = test: (§4) Antimalarial activity in Plasmodium berghei infected mice (Mus musculus) after 40 mg/kg subcutaneous dose; assay type: functional; in short: as §3
Plasmodium berghei [10] = test: Antimalarial activity Plasmodium berghei infected mice (Mus musculus) after 640 mg/kg subcutaneous dose; assay type: functional; in short: as §3
Plasmodium berghei [11] = test: Antimalarial activity was measured against mice (Mus musculus) infected with Plasmodium berghei by subcutaneous administration of 640 mg/kg dose; assay type: organism-based; design: dose 640 mg/kg, route subcutaneous; details: in vivo, sc; in short: as §3
Plasmodium berghei [12] = test: as §4; assay type: functional; in short: as §1; remark: listed apart in the source

Structure (SMILES)	No. of cured mice (Plasmodium berghei [1])	No. of cured mice (Plasmodium berghei [2])	No. of cured mice (Plasmodium berghei [3])	No. of cured mice (Plasmodium berghei [4])	Delta mean survival time (Plasmodium berghei [5])	Delta mean survival time (Plasmodium berghei [6])	Delta mean survival time (Plasmodium berghei [7])	Delta mean survival time (Plasmodium berghei [8])	Delta mean survival time (Plasmodium berghei [9])	Delta mean survival time (Plasmodium berghei [10])	Delta mean survival time (Plasmodium berghei [9]; 40 mg/kg)	No. of toxic deaths (Plasmodium berghei [11])	No. of cured mice (Plasmodium berghei [12])	No. of cured mice (Plasmodium berghei [12]; 40 mg/kg)	Delta mean survival time (Plasmodium berghei [7]; 20 mg/kg)	Delta mean survival time (Plasmodium berghei [8]; 80 mg/kg)
COCCC/N=C1\CC(c2cccc(C(F)(F)F)c2)Cc2c1c(=O)c1cc(Cl)ccc1n2O (stereo not given)	1	3	5	1	5.1	13.8	–	–	–	–	–	–	–	–	–	–
O=c1c2c(n(O)c3ccc(Cl)cc13)CC(c1ccc(Cl)c(Cl)c1)C/C2=N\CCCNCCO (stereo not given)	3	4	5	1	9.6	11.6	2	7.9	6.6	–	–	–	–	–	–	–
CC1C(=O)c2c(nc3ccc(Cl)cc3c2O)CC1c1ccc(Cl)c(C(F)(F)F)c1 (stereo not given)	1	1	2	–	1.5	5	0.9	1.1	0.7	5.7	–	–	–	–	–	–
CC1C(=O)c2c(nc3ccc(Cl)cc3c2O)CC1c1ccc(Cl)cc1Cl (stereo not given)	2	2	5	2	15	17	8.2	1.18	–	–	10 and 9.3	–	–	–	–	–
O=C1CC(c2ccc(C(F)(F)F)cc2)Cc2c1c(=O)c1cc(Cl)ccc1n2Cc1ccccc1 (stereo not given)	–	–	–	–	0	–	–	–	0.2	0.3	–	1	–	–	–	–
CC(C)CN(CC/N=C1\CC(c2ccc(Cl)c(Cl)c2)Cc2c1c(=O)c1cc(Cl)ccc1n2O)CC(C)C (stereo not given)	2	1	5	1	9.7	13	3.6	6.3	5.3	–	–	–	1	–	–	–
COc1cc(C2C/C(=N\CCCN3CCCCC3)c3c(n(O)c4ccc(Cl)cc4c3=O)C2)cc(OC)c1OC (stereo not given)	–	–	–	–	1.4	–	–	–	0.3	4.5	–	1	–	–	–	–
CCN(CC)Cc1cccc(/N=C2\CC(c3ccc(Cl)c(Cl)c3)Cc3c2c(=O)c2cc(Cl)ccc2n3O)c1 (stereo not given)	2	4	4	–	10.3	22.6	1.6	8	6.6	42.6	–	–	–	–	–	–
O=C1CC(c2c(Cl)cccc2Cl)Cc2c1c(=O)c1cc(Cl)ccc1n2O (stereo not given)	1	3	2	–	5.8	23.9	0.7	5.1	1.5	11.2	–	–	–	–	–	–
CC1/C(=N\CCCN(C)C)c2c(nc3ccc(Cl)cc3c2O)CC1c1ccc(Cl)c(Cl)c1 (stereo in doubt)	–	–	4	–	–	–	–	–	–	–	21	1	–	4	7.8	10.7
CN(C)CCC/N=C1\CC(c2ccc(C(F)(F)F)cc2)Cc2nc3ccc(I)cc3c(O)c21 (stereo not given)	2	–	1	–	7.3	–	–	–	3	14	–	1	–	–	–	–
O=c1c2c(n(O)c3ccc(Cl)cc13)CC(c1cccc(C(F)(F)F)c1)C/C2=N\CCN1CCCC1 (stereo not given)	4	5	4	–	9.6	–	–	8	6.6	–	–	1	–	–	–	–
CCN(CC)CC(C)(C)C/N=C1\CC(c2ccc(Cl)c(Cl)c2)Cc2c1c(=O)c1cc(Cl)ccc1n2O (stereo not given)	4	4	5	2	14.6	13.6	4	10.3	9.6	–	–	–	1	–	–	–
O=C1CC(c2cccc(Br)c2)Cc2c1c(=O)c1cc(Cl)ccc1n2O (stereo not given)	1	1	4	–	9.2	10.7	0.1	5.9	2.5	7.9	–	–	–	–	–	–
O=C1CC(c2ccc(C(F)(F)F)cc2)Cc2nc3ccc(Br)cc3c(O)c21 (stereo not given)	1	3	4	–	4.4	10.6	3.6	3	5	12.8	–	–	–	–	–	–
CN(C)CCC/N=C1\CC2(CCCCC2)Cc2nc3ccc(Cl)cc3c(O)c21	–	–	–	–	0	–	–	–	0.6	0.4	–	1	–	–	–	–
